What was measured:
[1] = target: Receptor tyrosine-protein kinase erbB-2 (Homo sapiens, UniProt P04626); assay: Inhibition of HER-2 (unknown origin) using poly-(Glu4-Tyr) as substrate after 1 hr by ELISA-based spectrophotometry
How it was run: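 ELISA on plates pre-coated with poly(Glu,Tyr 4:1) substrate. Serially diluted compounds plus ATP were added in 50 mM HEPES pH 7.4 containing 20 mM MgCl₂, 0.2 mM MnCl₂, 0.1 mM Na₃VO₄ and 1 mM DTT. Phosphotyrosine was detected with anti-phosphotyrosine antibody PY99 (1:500), then HRP anti-mouse IgG, then o-phenylenediamine/H₂O₂ at pH 5.5.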

[2] = target: Epidermal growth factor receptor (Homo sapiens, UniProt P00533); assay: Inhibition of EGFR (unknown origin) using poly-(Glu4-Tyr) as substrate after 1 hr by ELISA-based spectrophotometry
Epidermal growth factor receptor, sequence (P00533 whole entry): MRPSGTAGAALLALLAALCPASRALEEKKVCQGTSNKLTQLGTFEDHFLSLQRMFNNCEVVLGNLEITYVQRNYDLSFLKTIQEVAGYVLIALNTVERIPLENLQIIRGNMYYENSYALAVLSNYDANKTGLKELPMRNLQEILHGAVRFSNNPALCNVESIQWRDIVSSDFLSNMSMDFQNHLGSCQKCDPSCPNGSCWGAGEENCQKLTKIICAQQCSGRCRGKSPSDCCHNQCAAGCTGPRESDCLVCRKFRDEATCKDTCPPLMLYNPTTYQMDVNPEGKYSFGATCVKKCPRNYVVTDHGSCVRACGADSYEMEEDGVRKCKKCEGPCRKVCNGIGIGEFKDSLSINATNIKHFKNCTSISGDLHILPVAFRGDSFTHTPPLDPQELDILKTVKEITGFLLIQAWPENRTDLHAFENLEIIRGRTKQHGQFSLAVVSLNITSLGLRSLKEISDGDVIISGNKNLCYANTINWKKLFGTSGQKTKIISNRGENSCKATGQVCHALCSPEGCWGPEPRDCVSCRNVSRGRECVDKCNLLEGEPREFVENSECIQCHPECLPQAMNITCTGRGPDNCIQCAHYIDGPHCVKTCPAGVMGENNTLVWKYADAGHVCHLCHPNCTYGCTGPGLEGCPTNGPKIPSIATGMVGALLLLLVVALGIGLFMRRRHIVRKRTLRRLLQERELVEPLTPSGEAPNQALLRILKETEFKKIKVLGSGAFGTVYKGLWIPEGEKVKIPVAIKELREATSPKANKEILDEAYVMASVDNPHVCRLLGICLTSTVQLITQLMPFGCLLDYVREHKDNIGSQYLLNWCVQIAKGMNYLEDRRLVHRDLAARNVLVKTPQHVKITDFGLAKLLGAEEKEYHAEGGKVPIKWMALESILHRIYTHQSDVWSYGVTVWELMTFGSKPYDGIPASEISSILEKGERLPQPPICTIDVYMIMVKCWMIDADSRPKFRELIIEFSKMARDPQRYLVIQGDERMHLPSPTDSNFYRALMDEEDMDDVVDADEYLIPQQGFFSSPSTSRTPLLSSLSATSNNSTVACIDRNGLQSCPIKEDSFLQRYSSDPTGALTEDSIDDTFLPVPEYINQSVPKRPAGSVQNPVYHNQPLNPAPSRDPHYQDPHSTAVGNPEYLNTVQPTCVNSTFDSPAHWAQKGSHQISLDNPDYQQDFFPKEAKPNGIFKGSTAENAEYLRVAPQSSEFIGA

BT-474 = assay: Cytotoxicity against human BT474 cells after 72 hrs by SRB assay; assay type: functional, cell-based; conditions: BT-474, 72 h
Mus musculus [3] = assay: Toxicity in BALB/c athymic mouse xenografted with human NCI-N87 cells assessed as hematuria at 200 mg/kg, po qd after 4 days; assay type: organism-based; set-up: dose 200 mg/kg, route oral; conditions: in vivo, 96 h
Mus musculus [4] = assay: Toxicity in BALB/c athymic mouse xenografted with human SKOV3 cells assessed as weight loss at 200 mg/kg, po qd after 4 days; assay type: organism-based, SK-OV-3; set-up: dose 200 mg/kg, route oral; conditions: in vivo, 96 h
NCI-N87 [5] = assay: Cytotoxicity against human NCI-N87 cells after 72 hrs by SRB assay; assay type: functional, cell-based; conditions: NCI-N87, 72 h
SK-OV-3 = assay: Antitumor activity against human SKOV3 cells xenografted in BALB/c athymic mouse assessed as tumor regression at 200 mg/kg, po qd after 21 days relative to vehicle-treated control; conditions: SK-OV-3, po, 504 h, read-out: TGI
NCI-N87 [6] = assay: Antitumor activity against human NCI-N87 cells xenografted in BALB/c athymic mouse assessed as tumor regression at 200 mg/kg, po qd after 28 days relative to vehicle-treated control; assay type: functional; conditions: NCI-N87, 672 h, read-out: TGI
How it was run: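 Female BALB/c athymic mice, 4–6 weeks old, received 2 × 10⁶ NCI-N87 or SK-OV-3 cells s.c. in the right flank. At a tumor volume of 100–300 mm³ they were randomized (control n = 10, treated n = 6). Tosylate salt was given at 200 mg/kg qd by oral gavage, and controls received vehicle. Tumor volume was taken as length × width²/2 by caliper. Inhibition = (1 − T/C) × 100% on mean relative tumor volume (RTV). Two-tailed t test.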

Mus musculus [7] = assay: Toxicity in BALB/c athymic mouse xenografted with human SKOV3 cells assessed as hematuria at 200 mg/kg, po qd after 4 days; assay type: organism-based, SK-OV-3; set-up: dose 200 mg/kg, route oral; conditions: in vivo, 96 h
Mus musculus [8] = assay: Toxicity in BALB/c athymic mouse xenografted with human SKOV3 cells assessed as bloody stool at 200 mg/kg, po qd after 4 days; assay type: organism-based, SK-OV-3; set-up: dose 200 mg/kg, route oral; conditions: in vivo, 96 h
Mus musculus [9] = assay: Toxicity in BALB/c athymic mouse xenografted with human NCI-N87 cells assessed as weight loss at 200 mg/kg, po qd after 4 days; assay type: organism-based; set-up: dose 200 mg/kg, route oral; conditions: in vivo, 96 h
Mus musculus [10] = assay: Toxicity in BALB/c athymic mouse xenografted with human NCI-N87 cells assessed as bloody stool at 200 mg/kg, po qd after 4 days; assay type: organism-based; set-up: dose 200 mg/kg, route oral; conditions: in vivo, 96 h
[11] = Aqueous solubility of the compound at 25 degC by shake-flask method; assay type: physicochemical; conditions: unbuffered water
[12] = Cmax in Wistar rat at 100 mg/kg, po; assay type: ADME, organism-based; set-up: dose 100 mg/kg, route oral; conditions: in vivo
How it was run: (§1)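 Male Wistar rats (220 ± 10 g), n = 4 per group, given the tosylate salt orally by gavage at 100 mg/kg, suspended in 0.5% sodium carboxymethylcellulose. Blood was sampled at 0.25 to 24 h. Parent compound and the lapatinib metabolite were extracted by C18 solid-phase extraction and analysed by LC/MSn.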

[13] = AUC (0 to t) in Wistar rat at 100 mg/kg, po; assay type: ADME, organism-based; set-up: dose 100 mg/kg, route oral; conditions: plasma; how it was run: as §1
[14] = Tmax in Wistar rat at 100 mg/kg, po; assay type: ADME, organism-based; set-up: dose 100 mg/kg, route oral; conditions: in vivo; how it was run: as §1
[15] = AUC (0 to infinity) in Wistar rat at 100 mg/kg, po; assay type: ADME, organism-based; set-up: time infinity, dose 100 mg/kg, route oral; conditions: plasma; how it was run: as §1
[16] = Mean residence time in Wistar rat at 100 mg/kg, po; assay type: ADME, organism-based; set-up: dose 100 mg/kg, route oral; conditions: in vivo; how it was run: as §1
[17] = Elimination half life in Wistar rat at 100 mg/kg, po; assay type: ADME, organism-based; set-up: dose 100 mg/kg, route oral; conditions: in vivo, read-out: beta t1/2 (converted); how it was run: as §1
Rattus norvegicus [18] = assay: Tmax in Wistar rat at 100 mg/kg, po assessed as lapatinib; assay type: ADME, organism-based; set-up: dose 100 mg/kg, route oral; conditions: in vivo; how it was run: as §1
Rattus norvegicus [19] = assay: Elimination half life in Wistar rat at 100 mg/kg, po assessed as lapatinib; assay type: ADME, organism-based; set-up: dose 100 mg/kg, route oral; conditions: in vivo; how it was run: as §1
Rattus norvegicus [20] = assay: AUC (0 to t) in Wistar rat at 100 mg/kg, po assessed as lapatinib; assay type: ADME, organism-based, Plasma; set-up: dose 100 mg/kg, route oral; conditions: in vivo; how it was run: as §1
Rattus norvegicus [21] = assay: AUC (0 to infinity) in Wistar rat at 100 mg/kg, po assessed as lapatinib; assay type: ADME, organism-based, Plasma; set-up: time infinity, dose 100 mg/kg, route oral; conditions: in vivo; how it was run: as §1
Rattus norvegicus [22] = assay: Mean residence time in Wistar rat at 100 mg/kg, po assessed as lapatinib; assay type: ADME, organism-based; set-up: dose 100 mg/kg, route oral; conditions: in vivo; how it was run: as §1
Rattus norvegicus [23] = assay: Cmax in Wistar rat at 100 mg/kg, po assessed as lapatinib; assay type: ADME, organism-based; set-up: dose 100 mg/kg, route oral; conditions: in vivo; how it was run: as §1

Receptor tyrosine-protein kinase erbB-2, sequence (P04626 whole entry): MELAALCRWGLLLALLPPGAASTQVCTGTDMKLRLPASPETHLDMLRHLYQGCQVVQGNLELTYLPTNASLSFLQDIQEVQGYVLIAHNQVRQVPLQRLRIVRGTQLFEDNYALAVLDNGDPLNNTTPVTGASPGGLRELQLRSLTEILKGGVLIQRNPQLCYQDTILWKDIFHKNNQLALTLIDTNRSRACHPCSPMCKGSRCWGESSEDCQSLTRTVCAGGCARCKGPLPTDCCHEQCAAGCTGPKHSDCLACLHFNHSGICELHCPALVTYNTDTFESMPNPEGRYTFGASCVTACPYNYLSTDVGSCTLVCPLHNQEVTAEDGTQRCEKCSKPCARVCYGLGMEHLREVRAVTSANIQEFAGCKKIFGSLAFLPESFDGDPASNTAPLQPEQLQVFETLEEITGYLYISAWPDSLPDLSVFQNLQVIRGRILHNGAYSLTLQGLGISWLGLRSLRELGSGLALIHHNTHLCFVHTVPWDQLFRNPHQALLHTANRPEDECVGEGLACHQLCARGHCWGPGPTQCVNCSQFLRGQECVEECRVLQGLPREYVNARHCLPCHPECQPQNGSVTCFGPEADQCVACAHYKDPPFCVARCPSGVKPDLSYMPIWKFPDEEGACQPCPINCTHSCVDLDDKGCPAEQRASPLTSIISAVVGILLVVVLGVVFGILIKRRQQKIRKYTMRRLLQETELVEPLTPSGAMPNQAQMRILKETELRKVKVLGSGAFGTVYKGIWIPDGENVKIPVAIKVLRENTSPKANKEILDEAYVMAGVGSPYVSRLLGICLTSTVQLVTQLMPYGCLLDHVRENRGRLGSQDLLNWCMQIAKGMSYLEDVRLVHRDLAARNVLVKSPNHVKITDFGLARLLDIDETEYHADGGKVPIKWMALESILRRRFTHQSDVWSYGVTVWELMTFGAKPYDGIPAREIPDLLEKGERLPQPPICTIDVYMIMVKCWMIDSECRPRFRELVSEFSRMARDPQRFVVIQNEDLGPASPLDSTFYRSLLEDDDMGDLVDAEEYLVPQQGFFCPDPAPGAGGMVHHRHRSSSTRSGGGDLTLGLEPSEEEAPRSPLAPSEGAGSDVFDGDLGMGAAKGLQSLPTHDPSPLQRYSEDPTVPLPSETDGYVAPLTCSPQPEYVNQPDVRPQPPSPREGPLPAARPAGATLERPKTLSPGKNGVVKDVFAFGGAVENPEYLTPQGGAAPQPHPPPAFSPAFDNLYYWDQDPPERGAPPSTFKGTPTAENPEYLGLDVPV

Compound | IC50 [1] [µM] | IC50 [2] [µM] | IC50 (BT-474) [µM] | IC50 (NCI-N87 [5]) [µM] | inhibition in vivo at 200 mg/kg (SK-OV-3) [%] | inhibition in vivo at 200 mg/kg (NCI-N87 [6]) [%] | solubility [11] [µg/mL] | Cmax [12] [ng/mL] | AUC(0-t) [13] [ng·h/mL] | Tmax [14] [h] | AUC(0-inf) [15] [ng·h/mL] | MRT [16] [h] | half-life [17] [h] | further results
CS(=O)(=O)N1CCN(Cc2ccc(-c3ccc4ncnc(Nc5ccc(OCc6cccc(F)c6)c(Cl)c5)c4c3)o2)CC1 | 0.0198 | 0.0599 | – | – | – | – | – | – | – | – | – | – | – | –
NS(=O)(=O)CCNCc1ccc(-c2ccc3ncnc(Nc4ccc(OCc5cccc(F)c5)c(Cl)c4)c3c2)o1 | 0.0039 | – | – | – | – | – | – | – | – | – | – | – | – | –
Cc1ccc(S(=O)(=O)O)cc1.O=S(=O)(CCNCc1ccc(-c2ccc3ncnc(Nc4ccc(OCc5cccc(F)c5)c(Cl)c4)c3c2)o1)CC(F)(F)F | 0.0086 | 0.0211 | 0.0264 | 0.0513 | 45.2 | 46.9 | 16.7 | – | – | – | – | – | – | Activity (Mus musculus [3]): Non-toxic; Activity (Mus musculus [4]): Non-toxic; Activity (Mus musculus [7]): Non-toxic; Activity (Mus musculus [8]): Non-toxic; Activity (Mus musculus [9]): Non-toxic; Activity (Mus musculus [10]): Non-toxic
CS(=O)(=O)CCNCc1ccc(-c2ccc3ncnc(Nc4ccc(OCc5cccc(F)c5)c(Cl)c4)c3c2)o1.Cc1ccc(S(=O)(=O)O)cc1.Cc1ccc(S(=O)(=O)O)cc1.O [LAPATINIB DITOSYLATE] | – | – | 0.0374 | 0.0462 | 78.8 | 89.7 | 7 | 3900 | 26900 | 2.5 | 26900 | 5.52 | 1.91 | –
CN1CCN(Cc2ccc(-c3ccc4ncnc(Nc5ccc(OCc6cccc(F)c6)c(Cl)c5)c4c3)o2)CC1 | 0.0237 | 0.0125 | – | – | – | – | – | – | – | – | – | – | – | –
C[S+]([O-])CCNCc1ccc(-c2ccc3ncnc(Nc4ccc(OCc5cccc(F)c5)c(Cl)c4)c3c2)o1.Cc1ccc(S(=O)(=O)O)cc1 (stereo unspecified) | – | – | – | – | – | – | – | 8880 | 50300 | 3.5 | 53200 | 5.38 | 2.32 | Tmax (Rattus norvegicus [18]): 4.5 h; beta t1/2 (Rattus norvegicus [19]): 2.64 h; AUCt (Rattus norvegicus [20]): 4295 ng·h/mL; AUC (Rattus norvegicus [21]): 4309 ng·h/mL; MRT (Rattus norvegicus [22]): 5.88 h; Cmax (Rattus norvegicus [23]): 645 ng/mL
